Results taken from ChEMBL document CHEMBL1155156, “In vitro interactions between apricitabine and other deoxycytidine analogues” (Antimicrob Agents Chemother, 2007).

Legend:
[1] = test system: Human immunodeficiency virus 1; assay: Antiviral activity against HIV1 with reverse transcriptase M184V mutation in human phytohemagglutininin-activated PBMC assessed as inhibition of viral replication; assay type: functional, organism-based
Procedure, shortened: (§1)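 PBMC from one healthy donor, stimulated 3 days with PHA (5 μg/ml) plus IL-2 (10 U/ml), infected with HIV-1 M184V at MOI 0.02 for 3 h at 37°C, washed, 2 × 10⁵ cells/well into drug-containing medium. Half the medium renewed with drug at day 4. Day 7 supernatant RT activity measured on poly(rA)(dT) with [³H]dTTP. Triplicates.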

[2] = test system: PBMC; assay: Drug level in human resting PBMC assessed as Lamivudine diphosphate level at 2.6 uM after 24 hrs; assay type: ADME, cell-based
Procedure, shortened: (§2)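 Unstimulated PBMC from a single healthy donor, cultured in RPMI 1640 + 10% heat-inactivated FBS, seeded at 1.0 × 10⁶ cells/ml and incubated 24 h with 2.6 μM ³H-labelled nucleoside alone. Cold PBS washes, 60% methanol extraction at −20°C overnight, C18 reverse-phase HPLC (7.5 mM sodium dihydrogen phosphate, pH 6.8) with online radiodetection. Intracellular parent, MP, DP, TP reported as μM (1 pmol/10⁶ cells ≈ 1 μM).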

[3] = test system: PBMC; assay: Drug level in human resting PBMC assessed as Lamivudine monophosphate level at 2.6 uM after 24 hrs; assay type: ADME, cell-based; procedure, shortened: as §2
[4] = test system: PBMC; assay: Drug level in human resting PBMC assessed as Lamivudine triphosphate level at 2.6 uM after 24 hrs; assay type: ADME, cell-based; procedure, shortened: as §2
[5] = test system: PBMC; assay: Drug level in human phytohemagglutininin-activated PBMC assessed as Lamivudine triphosphate level at 2.6 uM after 24 hrs; assay type: ADME, cell-based
Procedure, shortened: (§3)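 Single healthy donor PBMC from Ficoll-type separation with hypotonic erythrocyte lysis, cultured in RPMI 1640 + 10% heat-inactivated FBS and stimulated 72 h with PHA-M 5 μg/ml plus IL-2 10 U/ml. Seeded at 0.75 × 10⁶ cells/ml and exposed 24 h to 2.6 μM ³H-labelled nucleoside alone. Cells washed cold, extracted in 60% methanol, analysed by C18 reverse-phase HPLC (7.5 mM NaH2PO4, pH 6.8) with online radioactivity detection. Parent and MP/DP/TP expressed as μM (1 pmol/10⁶ cells ≈ 1 μM).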

[6] = test system: PBMC; assay: Drug level in human resting PBMC at 2.6 uM after 24 hrs; assay type: ADME, cell-based; procedure, shortened: as §2
[7] = test system: Human immunodeficiency virus 1; assay: Antiviral activity against HIV1 with reverse transcriptase M184V mutation in human phytohemagglutininin-activated PBMC assessed as inhibition of viral replication at 60 uM; assay type: functional; procedure, shortened: as §1
[8] = test system: Human immunodeficiency virus 1; assay: Antiviral activity against HIV1 with reverse transcriptase M184V mutation in human phytohemagglutininin-activated PBMC assessed as inhibition of viral replication at 200 uM; assay type: functional; procedure, shortened: as §1
[9] = test system: PBMC; assay: Drug level in human phytohemagglutininin-activated PBMC assessed as Lamivudine monophosphate level at 2.6 uM after 24 hrs; assay type: ADME, cell-based; procedure, shortened: as §3
[10] = test system: PBMC; assay: Drug level in human phytohemagglutininin-activated PBMC at 2.6 uM after 24 hrs; assay type: ADME, cell-based; procedure, shortened: as §3
[11] = test system: PBMC; assay: Drug level in human phytohemagglutininin-activated PBMC assessed as Lamivudine diphosphate level at 2.6 uM after 24 hrs; assay type: ADME, cell-based; procedure, shortened: as §3
[12] = test system: PBMC; assay: Drug level in human resting PBMC assessed as apricitabine diphosphate level at 2.6 uM after 24 hrs; assay type: ADME, cell-based; procedure, shortened: as §2
[13] = test system: PBMC; assay: Drug level in human phytohemagglutininin-activated PBMC assessed as apricitabine diphosphate level at 2.6 uM after 24 hrs; assay type: ADME, cell-based; procedure, shortened: as §3
[14] = test system: PBMC; assay: Drug level in human phytohemagglutininin-activated PBMC assessed as apricitabine monophosphate level at 2.6 uM after 24 hrs; assay type: ADME, cell-based; procedure, shortened: as §3
[15] = test system: PBMC; assay: Drug level in human resting PBMC assessed as apricitabine triphosphate level at 2.6 uM after 24 hrs; assay type: ADME, cell-based; procedure, shortened: as §2
[16] = test system: Human immunodeficiency virus; assay: Antiviral activity against HIV in T cells assessed as inhibition of viral replication; assay type: functional, organism-based; settings: Human immunodeficiency virus 1, T-cell
[17] = test system: Human immunodeficiency virus; assay: Antiviral activity against HIV in PBMCs assessed as inhibition of viral replication; assay type: functional, organism-based; settings: Human immunodeficiency virus 1
[18] = test system: PBMC; assay: Drug level in human phytohemagglutininin-activated PBMC assessed as apricitabine triphosphate level at 2.6 uM after 24 hrs; assay type: ADME, cell-based; procedure, shortened: as §3
[19] = test system: PBMC; assay: Drug level in human resting PBMC assessed as apricitabine monophosphate level at 2.6 uM after 24 hrs; assay type: ADME, cell-based; procedure, shortened: as §2

| SMILES | EC50 [1] [µM] | Drug uptake [2] [µM] | Drug uptake [3] [µM] | Drug uptake [4] [µM] | Drug uptake [5] [µM] | Drug uptake [6] [µM] | inhibition at 60 µM [7] [%] | inhibition at 200 µM [8] [%] | Drug uptake [9] [µM] | Drug uptake [10] [µM] | Drug uptake [11] [µM] | Drug uptake [12] [µM] | Drug uptake [13] [µM] | EC90 [1] [µM] | Drug uptake [14] [µM] | Drug uptake [15] [µM] | EC50 [16] [nM] | EC50 [17] [nM] | Drug uptake [18] [µM] | Drug uptake [19] [µM] |
| --- | --- | --- | --- | --- | --- | --- | --- | --- | --- | --- | --- | --- | --- | --- | --- | --- | --- | --- | --- | --- |
| Nc1ccn([C@@H]2CS[C@H](CO)O2)c(=O)n1 [LAMIVUDINE] | 68 | 1.01 | 0.12 | 0.73 | 0.66 | 0.1 | 45 | 45 | 0.52 | 0.18 | 1.66 | – | – | – | – | – | – | – | – | – |
| Nc1ccn([C@H]2CO[C@@H](CO)S2)c(=O)n1 [APRICITABINE] | 1.9 | – | – | – | – | 0.39 | – | – | – | 1.19 | – | 0.58 | 0.69 | 11.9 | 0.23 | 0.33 | 1000 | 100 | 0.54 | 0.11 |
